Activity calls are given as the source filed them. The rule behind the calls is not given here.
How the values were obtained:
DCN1-like protein 1 = DCN1-like protein 1 (Homo sapiens, UniProt Q96GG9); experiment: Binding affinity to N-terminal His6-tagged recombinant human DCN1 expressed in Escherichia coli BL21-AI assessed as reduction in DCN1-FAM-labelled N-terminal acetylated UBE2M (1 to 12 residues) protein-protein interaction after 30 mins by fluorescence polarization competitive binding assay
DCN1-like protein 3 = target: T1, DCN1-like protein 3 (Homo sapiens, UniProt Q8IWE4); experiment: Binding affinity to N-terminal GST tagged recombinant DCN3 (unknown origin) (86 to 304 residues) expressed in Escherichia coli BL21(DE3) assessed as reduction in DCN1/FAM-labelled N-terminal acetylated UBE2M (1 to 21 residues) protein-protein interaction after 30 mins by HTRF assay
T1 sequence (Q8IWE4 whole entry): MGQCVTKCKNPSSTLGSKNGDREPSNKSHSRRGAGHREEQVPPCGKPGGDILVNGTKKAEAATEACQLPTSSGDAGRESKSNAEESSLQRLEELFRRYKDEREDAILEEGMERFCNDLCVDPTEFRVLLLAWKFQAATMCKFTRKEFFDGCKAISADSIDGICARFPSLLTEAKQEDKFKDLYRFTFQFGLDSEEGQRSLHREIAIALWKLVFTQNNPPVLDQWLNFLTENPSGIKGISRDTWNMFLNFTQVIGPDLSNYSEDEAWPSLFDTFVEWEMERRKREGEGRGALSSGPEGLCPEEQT
Method in brief: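 HTRF competition: 5nM GST-tagged DCN (1-5) and 5nM AcUBE2M1-21-biotin peptide, with streptavidin-XL665 and anti-GST cryptate, in 100mM phosphate buffer pH 6.5 with 0.02% Tween-20. Cocktail pre-incubated 30min at room temperature, compound added, then 30min more. Excitation 320nm, emission 615/665nm. Ki from three independent repeats, mean ± SD.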

NCI-H1975 [1] = experiment: Effect on Cullin3 neddylation in human NCI-H1975 cells transfected with DCN1 siRNA3 by densitometric method; type: functional, cell-based
Method in brief: (§1)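 H1975 or PC9 cells seeded in 6-well plates for 16-24h, transfected with DCN1 siRNA#3 by lipofection, with or without compound, and collected three days later. Western blot for Cullin3, DCN1, NRF2, HO-1 and NQO1, with densitometry normalized to GAPDH. Three individual experiments, means ± SD.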

NCI-H1975 [2] = experiment: Effect on NQO1 accumulation in human NCI-H1975 cells transfected with DCN1 siRNA3 by densitometric method; type: functional, cell-based; method in brief: as §1
PC-9 [3] = experiment: Effect on NQO1 accumulation in human PC9 cells transfected with DCN1 siRNA3 by densitometric method; type: functional, cell-based; method in brief: as §1
KYSE-140 = experiment: Antiproliferative activity against human KYSE-140 after 72 hrs by MTT assay; type: functional, cell-based
Method in brief: (§2)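 MTT viability assay: cells seeded at 2~5×10^3 per well, exposed to serial dilutions of compound for 72h, then MTT (5 mg/mL in PBS) added for 4h at 37°C. Formazan dissolved in DMSO and read at 490nm. IC50 reported as mean ± SD of three independent experiments.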

ECa-109 cell line = experiment: Antiproliferative activity against human EC109 after 72 hrs by MTT assay; type: functional, cell-based; method in brief: as §2
A549 [4] = experiment: Antiproliferative activity against human A549 by MTT assay; type: functional, cell-based; settings: TDE = time-dependent effect
A549 [5] = experiment: Inhibition of colony formation in human A549 cells after 7 days by crystal violet staining based microscopic analysis; type: functional, cell-based
Method in brief: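 H1975, PC9 and A549 cells seeded at 1×10^3 cells per well and cultured overnight, then given fresh medium with compound at 0, 0.625, 1.25, 2.5, 5 or 10μM for 7 days. Cells fixed, stained with 0.1% crystal violet and imaged by microscopy; dye then dissolved and read on a plate reader. Three experiments; means ± SD.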

A549 [6] = experiment: Induction of apoptosis in human A549 cells assessed as early apoptotic cells at 5 uM after 48 hrs by Annexin V-FITC/propidium iodide staining based flow cytometry (reference value: 3.63%); type: functional
A549 [7] = experiment: Induction of apoptosis in human A549 cells assessed as viable cells at 10 uM after 48 hrs by Annexin V-FITC/propidium iodide staining based flow cytometry (reference value: 92.9%); type: functional; settings: A549, 48 h, read-out: Activity
PC-9 [8] = experiment: Induction of apoptosis in human PC9 cells assessed as viable cells at 2.5 uM after 48 hrs by Annexin V-FITC/propidium iodide staining based flow cytometry (reference value: 95.7%); type: functional; settings: PC-9, 48 h, read-out: Activity
Method in brief: (§3)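 PC9 cells seeded in 6-well plates (1~2×10^6 cells/mL), incubated overnight, then exposed to 0, 2.5, 5 or 10µM compound for 48h. Harvested cells stained with Annexin-V-FITC/PI for 30 min and analysed by flow cytometry. Three individual experiments; means ± SD.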

PC-9 [9] = experiment: Induction of apoptosis in human PC9 cells assessed as late apoptotic cells at 2.5 uM after 48 hrs by Annexin V-FITC/propidium iodide staining based flow cytometry (reference value: 1.57%); type: functional
PC-9 [10] = experiment: Induction of apoptosis in human PC9 cells assessed as necrotic cells at 2.5 uM after 48 hrs by Annexin V-FITC/propidium iodide staining based flow cytometry (reference value: 1.34%); type: functional; method in brief: as §3
PC-9 [11] = experiment: Induction of apoptosis in human PC9 cells assessed as late apoptotic cells at 5 uM after 48 hrs by Annexin V-FITC/propidium iodide staining based flow cytometry (reference value: 1.57%); type: functional
NCI-H1975 [12] = experiment: Induction of apoptosis in human NCI-NCI-H1975 cells assessed as necrotic cells at 2.5 uM after 48 hrs by Annexin V-FITC/propidium iodide staining based flow cytometry (reference value: 0.94%); type: functional
NCI-H1975 [13] = experiment: Induction of apoptosis in human NCI-NCI-H1975 cells assessed as viable cells at 5 uM after 48 hrs by Annexin V-FITC/propidium iodide staining based flow cytometry (reference value: 96.1%); type: functional; settings: NCI-H1975, 48 h, read-out: Activity
NCI-H1975 [14] = experiment: Induction of apoptosis in human NCI-NCI-H1975 cells assessed as early apoptotic cells at 5 uM after 48 hrs by Annexin V-FITC/propidium iodide staining based flow cytometry (reference value: 2.47%); type: functional
NCI-H1975 [15] = experiment: Induction of apoptosis in human NCI-NCI-H1975 cells assessed as late apoptotic cells at 5 uM after 48 hrs by Annexin V-FITC/propidium iodide staining based flow cytometry (reference value: 0.46%); type: functional
NCI-H1975 [16] = experiment: Induction of apoptosis in human NCI-NCI-H1975 cells assessed as viable cells at 10 uM after 48 hrs by Annexin V-FITC/propidium iodide staining based flow cytometry (reference value: 96.1%); type: functional; settings: NCI-H1975, 48 h, read-out: Activity
NCI-H1975 [17] = experiment: Induction of apoptosis in human NCI-NCI-H1975 cells assessed as early apoptotic cells at 10 uM after 48 hrs by Annexin V-FITC/propidium iodide staining based flow cytometry (reference value: 2.47%); type: functional
NCI-H1975 [18] = experiment: Induction of apoptosis in human NCI-NCI-H1975 cells assessed as necrotic cells at 10 uM after 48 hrs by Annexin V-FITC/propidium iodide staining based flow cytometry (reference value: 0.94%); type: functional
PC-9 [19] = experiment: Induction of apoptosis in human PC9 cells after 48 hrs by Annexin V-FITC/propidium iodide staining based flow cytometry; type: functional, cell-based; method in brief: as §3

Sequence of DCN1-like protein 1 (Q96GG9 whole entry, the tested form may be a part): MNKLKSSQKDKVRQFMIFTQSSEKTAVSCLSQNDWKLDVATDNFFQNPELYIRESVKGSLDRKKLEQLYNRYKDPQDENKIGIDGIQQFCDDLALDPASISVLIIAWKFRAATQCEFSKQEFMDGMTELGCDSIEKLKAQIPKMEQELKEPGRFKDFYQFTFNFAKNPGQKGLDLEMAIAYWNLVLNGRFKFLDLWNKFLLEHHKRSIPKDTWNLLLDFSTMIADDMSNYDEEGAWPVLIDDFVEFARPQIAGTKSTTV

Compound: C#CCSc1nc(Sc2nccs2)c(C#N)c(-c2ccc(C)cc2)n1
- IC50 (DCN1-like protein 1): 26.9 nM
- Ki (DCN1-like protein 1): 20.8 nM
- Ki (DCN1-like protein 3): 592 nM
- Activity (NCI-H1975 [1]): inactive
- Activity (NCI-H1975 [2]): inactive
- Activity (PC-9 [3]): inactive
- Activity (KYSE-140): Active
- Activity (ECa-109 cell line): Active
- Activity (A549 [4]): Tde
- inhibition (A549 [5]): Dose-dependent effect
- Activity (A549 [6]): 8.75%
- viability at 10 µM (A549 [7]): 15.7%
- viability at 2.5 µM (PC-9 [8]): 69.3%
- Activity (PC-9 [9]): 10.2%
- Activity (PC-9 [10]): 19.9%
- Activity (PC-9 [11]): 22.7%
- Activity (NCI-H1975 [12]): 1.35%
- viability at 5 µM (NCI-H1975 [13]): 37.7%
- Activity (NCI-H1975 [14]): 28.4%
- Activity (NCI-H1975 [15]): 29%
- viability at 10 µM (NCI-H1975 [16]): 17.1%
- Activity (NCI-H1975 [17]): 33.2%
- Activity (NCI-H1975 [18]): 2.74%
- Activity (PC-9 [19]): Dose-dependent effect
